“And” between values parts separate entries of the source, which are not always exact repeats. Equal entries are not always repeated.
System: U2OS
Assay: Multiplex assay against U2OS
Format: toxicity, cell-based
Settings: human
Method in brief: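 Hoechst33342, BioTracker Green Microtubule Cytoskeleton Dye, MitoTracker Red and Annexin V Alexa Fluor 680 were added to live cells at seeding, and imaging on a CQ1 microscope at 37°C and 5% CO2 followed compound addition. Gating by CellPathfinder machine learning separated cells into Hoechst high-intensity objects or normal cells, then normal cells into healthy, pyknosed or fragmented nuclei, then pyknosed cells into mitotic or apoptotic. Per cents of healthy-nucleus cells are reported for the tubulin, mitochondrial-mass and membrane-permeability phenotypes.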

[1] = 12 h, 1 µM, compound concentration 1 uM, replicate 1
[2] = 12 h, 1 µM, compound concentration 1 uM, replicate 2
[3] = 12 h, 10 µM, compound concentration 10 uM, replicate 1
[4] = 12 h, 10 µM, compound concentration 10 uM, replicate 2
[5] = 24 h, 1 µM, compound concentration 1 uM, replicate 1
[6] = 24 h, 1 µM, compound concentration 1 uM, replicate 2
[7] = 24 h, 10 µM, compound concentration 10 uM, replicate 1
[8] = 24 h, 10 µM, compound concentration 10 uM, replicate 2

CCC1=C[C@@H]2C[N@](C1)Cc1c([nH]c3ccccc13)[C@@](C(=O)OC)(c1cc3c(cc1OC)N(C)[C@H]1[C@@](O)(C(=O)OC)[C@H](OC(C)=O)[C@]4(CC)C=CCN5CC[C@]31[C@@H]54)C2.O=C(O)C(O)C(O)C(=O)O.O=C(O)C(O)C(O)C(=O)O [VINORELBINE TARTRATE]
Population Apoptotic (%) [1]: 55% and 29% | Population Fragmented Nuclei (%) [1]: 14% and 9% | Population Healthy Nuclei (%) [1]: 59% and 76% | Population Mitochondria Different-Phenotype (%) [1]: 34% and 22% | Population Mitotic Cells (%) [1]: 44% and 70% | Population Normal (%) [1]: 97% and 92% | Population Pyknosed Nuclei (%) [1]: 25% and 14% | Population Tubulin-Different-Phenotype (%) [1]: 26% | Population Fragmented Nuclei (%) [2]: 22% | Population Healthy Nuclei (%) [2]: 50% and 69% | Population Hoechst High Intensity Objects (%) [2]: 16% and 20% | Population Mitochondria Different-Phenotype (%) [2]: 30% | Population Mitotic Cells (%) [2]: 36% and 80% | Population Normal (%) [2]: 83% and 79% | Population Pyknosed Nuclei (%) [2]: 27% and 16% | Population Tubulin-Different-Phenotype (%) [2]: 45% and 34% | Population Apoptotic (%) [3]: 53% and 34% | Population Fragmented Nuclei (%) [3]: 14% and 8% | Population Healthy Nuclei (%) [3]: 74% and 76% | Population Hoechst High Intensity Objects (%) [3]: 6% and 8% | Population Mitochondria Different-Phenotype (%) [3]: 35% and 24% | Population Mitotic Cells (%) [3]: 46% and 65% | Population Normal (%) [3]: 93% and 91% | Population Pyknosed Nuclei (%) [3]: 11% and 14% | Population Tubulin-Different-Phenotype (%) [3]: 20% and 18% | Total Cell Count [3]: 168 and 185 | Population Fragmented Nuclei (%) [4]: 12% and 11% | Population Healthy Nuclei (%) [4]: 58% and 67% | Population Hoechst High Intensity Objects (%) [4]: 13% and 18% | Population Membrane Permeable-Phenotype (%) [4]: 56% and 20% | Population Mitochondria Different-Phenotype (%) [4]: 45% and 18% | Population Mitotic Cells (%) [4]: 40% and 82% | Population Normal (%) [4]: 86% and 81% | Population Pyknosed Nuclei (%) [4]: 29% and 21% | Population Tubulin-Different-Phenotype (%) [4]: 45% | Total Cell Count [4]: 132 and 78 | Population Apoptotic (%) [5]: 35% and 65% | Population Fragmented Nuclei (%) [5]: 20% and 14% | Population Healthy Nuclei (%) [5]: 49% and 56% | Population Hoechst High Intensity Objects (%) [5]: 1% and 3% | Population Membrane Permeable-Phenotype (%) [5]: 21% and 52% | Population Mitochondria Different-Phenotype (%) [5]: 26% and 37% | Population Mitotic Cells (%) [5]: 64% and 34% | Population Normal (%) [5]: 98% and 96% | Population Pyknosed Nuclei (%) [5]: 30% and 28% | Population Tubulin-Different-Phenotype (%) [5]: 41% and 34% | Population Apoptotic (%) [6]: 61% | Population Fragmented Nuclei (%) [6]: 30% and 22% | Population Healthy Nuclei (%) [6]: 36% and 59% | Population Hoechst High Intensity Objects (%) [6]: 11% and 15% | Population Membrane Permeable-Phenotype (%) [6]: 60% and 22% | Population Mitochondria Different-Phenotype (%) [6]: 40% | Population Mitotic Cells (%) [6]: 38% | Population Normal (%) [6]: 88% and 84% | Population Pyknosed Nuclei (%) [6]: 33% and 18% | Population Tubulin-Different-Phenotype (%) [6]: 62% and 31% | Population Apoptotic (%) [7]: 63% and 43% | Population Fragmented Nuclei (%) [7]: 18% and 14% | Population Healthy Nuclei (%) [7]: 55% | Population Hoechst High Intensity Objects (%) [7]: 7% and 4% | Population Membrane Permeable-Phenotype (%) [7]: 55% | Population Mitochondria Different-Phenotype (%) [7]: 29% and 33% | Population Mitotic Cells (%) [7]: 36% and 56% | Population Normal (%) [7]: 92% and 95% | Population Pyknosed Nuclei (%) [7]: 25% and 30% | Population Tubulin-Different-Phenotype (%) [7]: 29% and 34% | Total Cell Count [7]: 176 and 207 | Population Apoptotic (%) [8]: 82% and 47% | Population Fragmented Nuclei (%) [8]: 21% and 17% | Population Healthy Nuclei (%) [8]: 43% | Population Hoechst High Intensity Objects (%) [8]: 9% and 14% | Population Mitochondria Different-Phenotype (%) [8]: 43% and 22% | Population Normal (%) [8]: 90% and 85% | Population Pyknosed Nuclei (%) [8]: 34% and 26% | Population Tubulin-Different-Phenotype (%) [8]: 38% and 22% | Total Cell Count [8]: 147 and 90
